High-throughput results: PubChem BioAssay, Broad Institute
T cruzi growth-1: T. cruzi proliferation inhibition | 77,000 compounds, 5.9% hits | T. cruzi beta-gal in NIH3T3, GalScreen luminescence, 90 h | inhibition, % at 8.34 µM;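 active = mean inhibition above about 93%, with at least 55% of replicates each passing it, limit read from the data, passing the limit was not always enough; inconclusive = only one of those two conditions holds; inactive = neither condition holds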
GASC1 inh: blocks human GASC-1 (KDM4C) demethylase activity; GST-KDM4C 2-372, H3K9me3 peptide, LANCE TR-FRET; Q9H3R0; 96,000 compounds, 0.15% hits; inhibition, % at 12.5 µM;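 active = mean replicate inhibition above about 25%, with at least 55% of replicates also reaching it, limit read from the data, passing the limit was not always enough; inconclusive = only one of those two conditions met; inactive = neither condition met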
Target sequence (Q9H3R0 2-372 limits assumed): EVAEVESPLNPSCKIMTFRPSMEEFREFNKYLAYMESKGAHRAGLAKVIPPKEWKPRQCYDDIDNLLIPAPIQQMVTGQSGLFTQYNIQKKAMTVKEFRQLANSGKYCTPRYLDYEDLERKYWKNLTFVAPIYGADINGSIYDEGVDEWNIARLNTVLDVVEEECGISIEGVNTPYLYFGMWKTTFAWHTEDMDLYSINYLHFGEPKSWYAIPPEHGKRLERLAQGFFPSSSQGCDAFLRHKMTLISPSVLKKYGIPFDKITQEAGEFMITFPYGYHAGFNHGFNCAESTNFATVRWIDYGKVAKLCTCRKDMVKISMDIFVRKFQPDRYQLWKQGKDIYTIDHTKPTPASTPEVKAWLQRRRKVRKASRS
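System: N-terminal GST-fused human GASC-1 (KDM4C) fragment, residues 2-372 / Amount: 10 nM GST-KDM4C in enzyme reaction / Also added: H3K9me3 peptide with Fe(II)/2OG / Times: 30 min demethylation and 1 h detection at room temperature / Signal: LANCE TR-FRET / Read-out basis: Fall in 671/618 emission ratio as inhibition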
IDH1 R132H inh: blocks human IDH1 R132H reductase activity; AID 624101; diaphorase/resazurin fluorescence, 60 min; inhibition, % at 10 µM; 70,000 compounds, 0.18% hits; in the data active = inhibition above about 34%; inconclusive = no clear call, values can overlap the other calls; inactive = below about 11%;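 note: 0% = DMSO and 100% = no enzyme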
Target sequence (O75874 whole entry R132H): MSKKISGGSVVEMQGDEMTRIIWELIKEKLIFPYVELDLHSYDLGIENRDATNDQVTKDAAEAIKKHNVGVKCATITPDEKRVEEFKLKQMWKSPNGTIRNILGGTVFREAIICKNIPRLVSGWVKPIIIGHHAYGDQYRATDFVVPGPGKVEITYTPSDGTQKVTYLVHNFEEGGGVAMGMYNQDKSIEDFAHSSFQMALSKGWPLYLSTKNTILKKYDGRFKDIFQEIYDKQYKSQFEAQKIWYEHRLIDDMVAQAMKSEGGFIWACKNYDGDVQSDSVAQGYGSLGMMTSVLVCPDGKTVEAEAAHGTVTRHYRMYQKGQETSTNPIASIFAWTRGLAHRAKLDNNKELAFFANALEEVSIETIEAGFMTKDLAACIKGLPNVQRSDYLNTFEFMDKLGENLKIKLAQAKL
T cruzi growth-2: blocks T. cruzi growth in NIH3T3 host cells. shares compounds with T cruzi growth-1. T. cruzi beta-gal in NIH3T3, GalScreen luminescence, 90 h. inhibition, % at 8.35 µM. 5,600 compounds, 72% hits. AID 651739;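 active = mean replicate inhibition above about 95% and at least 55% of replicates individually reaching it, limit read from the data; inconclusive = only one of the two criteria is met; inactive = neither criterion is met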
T cruzi growth-3: blocks T. cruzi growth in NIH3T3 host cells. T. cruzi beta-gal in NIH3T3, GalScreen luminescence, 90 h. AID 651740. shares compounds with T cruzi growth-1. 5,600 compounds, 21% hits. inhibition, % at 2.09 µM;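 active = mean inhibition above about 95%, with at least 55% of replicates also reaching it, limit read from the data; inconclusive = meets just one of the two conditions; inactive = meets neither condition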;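 note: plate controls were neutral control median for no effect and positive control median for full effect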
NIH3T3 tox: NIH/3T3 (mouse) viability loss; AID 651742; NIH/3T3 viability, CellTiter-Glo ATP luminescence, 90 h; shares compounds with T cruzi growth-1; cytotoxicity (signal decrease), % at 8.35 µM; 5,600 compounds, 14% hits;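 active = mean signal decrease across replicates above about 35% based on untreated-well scatter, with enough replicates individually passing, limit read from the data; inconclusive = no rule stated though some were filed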;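 note: 0% = median of neutral control wells and 100% = median of positive control wells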
NIH3T3 tox 2: cytotoxicity in mouse NIH/3T3 fibroblasts; shares compounds with T cruzi growth-1; NIH/3T3 viability, CellTiter-Glo ATP luminescence, 90 h; inhibition, % at 24.9 µM; 5,600 compounds, 56% hits; AID 651744;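 active = mean loss of cell viability signal at or above a set limit, and enough replicates individually reaching it; inconclusive = meets only the mean limit or only the replicate share; inactive = meets neither condition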;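 note: 0% = median of neutral control wells and 100% = median of positive control wells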
Active calls of the source: *; ? = inconclusive; nt = no result given; ! = a repeat was not active. This is one part of a sample in which hits are shown more often than they occur.

SMILES	T cruzi growth-1	GASC1 inh	IDH1 R132H inh	T cruzi growth-2	T cruzi growth-3	NIH3T3 tox	NIH3T3 tox 2
CCCC#Cc1ccc2c(c1)O[C@H](CN(C)Cc1ccc3c(c1)OCO3)[C@@H](C)CN([C@@H](C)CO)S2(=O)=O	90.6	0.6	-2.0	nt	nt	nt	nt
COc1ccc(S(=O)(=O)N(C)C[C@@H]2OCCCC[C@H](C)Oc3ccc(NC(=O)Nc4ccc(F)cc4)cc3C(=O)N([C@@H](C)CO)C[C@@H]2C)cc1	115.7*	-0.3	nt	108.2*	92.7	-17.5	-10.8
CC(=O)N1[C@@H](CO)[C@@H](c2ccccc2)[C@@H]1CN(CC1CCC1)C(=O)CN(C)C	97.7*	-1.7	nt	30.1	-17.9	7.7	22.0
C[C@@H]1CN([C@@H](C)CO)S(=O)(=O)c2ccc(C#Cc3ccccn3)cc2O[C@H]1CN(C)Cc1cccc(F)c1	120.3*	-13.4	-0.4	96.9*	94.2	18.5	-54.4
C/C=C/c1ccc2c(c1)O[C@@H](CN(C)C(=O)Cc1cccnc1)[C@H](C)CN([C@H](C)CO)S2(=O)=O	nt	0.7	12.0	nt	nt	nt	nt
COc1ccc(NC(=O)Nc2ccc3c(c2)C(=O)N([C@H](C)CO)C[C@H](C)[C@H](CN(C)S(C)(=O)=O)OCCCC[C@@H](C)O3)cc1	-22.6	0.3	nt	nt	nt	nt	nt
CC(=O)N(C)C[C@@H]1Oc2cc(-c3ccccc3F)ccc2S(=O)(=O)N([C@H](C)CO)C[C@H]1C	-8.0	0.4	-0.7	nt	nt	nt	nt
C[C@@H]1CN([C@H](C)CO)C(=O)c2cc(NS(=O)(=O)c3cn(C)cn3)ccc2O[C@@H]1CN(C)Cc1ccncc1	nt	13.9	1.7	nt	nt	nt	nt
CN(C)C(=O)c1ccc(-c2ccc([C@H]3[C@@H](CO)N4CCCCN(C(=O)C5CC5)C[C@@H]34)cc2)cc1	66.3	-0.3	nt	nt	nt	nt	nt
C[C@@H]1CN([C@@H](C)CO)S(=O)(=O)c2ccc(C3=CCCCC3)cc2O[C@H]1CN(C)C(=O)c1ccc(F)cc1	?	-1.7	nt	102.1*	50.8	53.9*	25.7*
Cn1cnc(CCNC(=O)C[C@H]2CC[C@H]3[C@@H](COC[C@H](O)CN3C(=O)Nc3ccc(Cl)cc3)O2)c1	43.6	-1.8	nt	nt	nt	nt	nt
O=C(C[C@@H]1C[C@H]2c3cc(NC(=O)CC4CC4)ccc3O[C@H]2[C@@H](CO)O1)NCc1ccc(Cl)cc1	36.4	2.5	-0.1	nt	nt	nt	nt
Cc1ccccc1S(=O)(=O)N1CC[C@@H]2[C@@H](CO)N(C)c3ccc(-c4ccccc4)cc3[C@@H]21	?	1.6	nt	111.2*	107.9*	22.7	103.9*
CC(C)CC#Cc1ccc2c(c1)O[C@H](CN(C)Cc1ccc3c(c1)OCO3)[C@H](C)CN([C@@H](C)CO)S2(=O)=O	96.0*	nt	-0.7	?	107.1*	-6.8	105.7*
CC(=O)N1[C@H](CO)[C@H](c2ccccc2)[C@H]1CN(CC1CCC1)C(=O)CN(C)C	100.8*	-2.5	nt	?	0.1	-22.6	-12.5
COc1ccc(S(=O)(=O)Nc2ccc3c(c2)C(=O)N([C@H](C)CO)C[C@H](C)[C@H](CN(C)C(=O)Nc2ccc(C(F)(F)F)cc2)O3)cc1	80.6	0.2	1.0	nt	nt	nt	nt
Cc1ccc(S(=O)(=O)Nc2ccc3c(c2)C(=O)N([C@H](C)CO)C[C@@H](C)[C@@H](CN(C)S(=O)(=O)c2ccc(Cl)cc2)OCCCC[C@@H](C)O3)cc1	119.5*	0.3	0.5	103.4*	114.7*	1.3	14.7
COc1ccccc1CNC(=O)C[C@@H]1C[C@@H]2c3cc(NC(=O)CC4CC4)ccc3O[C@@H]2[C@@H](CO)O1	15.6	-2.2	0.4	nt	nt	nt	nt
CN(C)CC#Cc1ccc([C@H]2[C@@H](CO)N3CCCCN(C(=O)CN(C)C)C[C@@H]23)cc1	-4.8	3.1	nt	nt	nt	nt	nt
COc1ccc(NC(=O)Nc2ccc3c(c2)C(=O)N([C@@H](C)CO)C[C@@H](C)[C@H](CN(C)S(=O)(=O)c2c(C)noc2C)OCCCC[C@@H](C)O3)cc1	-69.9	-1.0	nt	nt	nt	nt	nt
CC(C)(C)c1cc(CN2CCOCC2)c(C(=O)O)o1	nt	nt	-0.1	nt	nt	nt	nt
C[C@@H]1CN([C@H](C)CO)C(=O)c2cccc(NC(=O)Nc3ccc(C(F)(F)F)cc3)c2O[C@@H]1CN(C)S(=O)(=O)c1cccs1	92.9*	-3.0	0.7	99.3*	46.0	20.0	105.4*
COc1ccc(S(=O)(=O)N2CCCCN3[C@H](CO)[C@@H](c4ccc(C#CC5CC5)cc4)[C@H]3C2)cc1	?	2.5	nt	106.8*	105.6*	25.4	105.7*
O=C(Nc1ccc(F)cc1)Nc1ccc2c(c1)[C@@H]1C[C@@H](CC(=O)N3CCCCC3)O[C@H](CO)[C@@H]1O2	73.2	-1.5	0.0	nt	nt	nt	nt
O=C(O)C[C@H]1C[C@H]2c3cc(NC(=O)C4CCC4)ccc3O[C@H]2[C@@H](CO)O1	nt	-2.1	1.2	nt	nt	nt	nt
SMILES	T cruzi growth-1	GASC1 inh	IDH1 R132H inh	T cruzi growth-2	T cruzi growth-3	NIH3T3 tox	NIH3T3 tox 2
C[C@H](O)C#Cc1ccc([C@H]2[C@@H](CO)N3CCCCN(C(=O)c4cccc(F)c4)C[C@H]23)cc1	55.6	1.0	nt	nt	nt	nt	nt
COc1ccc2c3c(n(C)c2c1)[C@@H](CO)N(Cc1ccccc1F)CC31CCN(C(=O)C2CC2)CC1	nt	-1.0	nt	nt	nt	nt	nt
C[C@H](CO)N1C[C@H](C)[C@@H](CN(C)C(=O)Nc2ccc3c(c2)OCO3)Oc2ncc(-c3ccncc3)cc2C1=O	-116.0	1.3	0.0	nt	nt	nt	nt
C[C@@H]1CN([C@@H](C)CO)C(=O)c2cc(C#Cc3ccccn3)cnc2O[C@H]1CN(C)Cc1cccnc1	87.4	-0.8	-0.3	nt	nt	nt	nt
C=C[C@H]1[C@H](O[C@@H]2O[C@H](CO)[C@@H](O)[C@H](O)[C@H]2O)OC=C(C(=O)OC)[C@H]1C[C@@H]1N[C@H](C(=O)O)Cc2c1[nH]c1ccccc21	nt	nt	-0.3	nt	nt	nt	nt
C[C@H]1CN([C@@H](C)CO)C(=O)Cc2cc(NC(=O)Nc3cccc4ccccc34)ccc2O[C@H]1CN(C)Cc1ccc(-c2ccccc2)cc1	86.9	-2.9	-0.2	nt	nt	nt	nt
C[C@@H]1CN([C@@H](C)CO)C(=O)c2cc(C#Cc3ccccc3F)cnc2O[C@H]1CN(C)S(=O)(=O)c1ccccc1F	107.7*	-5.9	0.0	115.2*	105.5*	19.1	68.0*
COc1ccccc1C#Cc1ccc([C@H]2[C@H](C#N)N(C(=O)C3CCCCC3)[C@H]2CO)cc1	nt	1.1	nt	nt	nt	nt	nt
C[C@H](CO)N1C[C@H](C)[C@H](CN(C)Cc2ccc3c(c2)OCO3)OCCCC[C@H](C)Oc2ccc(NS(=O)(=O)c3ccc(F)cc3)cc2C1=O	112.4*	0.3	-3.3	110.0*	48.0	7.5	58.8*
C/C=C/c1ccc2c(c1)O[C@@H](CN(C)Cc1ccccc1)[C@@H](C)CN([C@@H](C)CO)S2(=O)=O	36.8	7.5	-7.2	nt	nt	nt	nt
Cc1cc(C(=O)Nc2ccc3c(c2)C(=O)N(C)[C@@H]2CC[C@H](CC(=O)NCc4ccc(-c5ccccc5)cc4)O[C@H]2CO3)no1	85.3	nt	nt	nt	nt	nt	nt
O=S(=O)(c1ccccc1)N1C[C@H]2[C@@H](c3ccccc31)[C@@H](CO)N2Cc1ccc2c(c1)OCO2	101.3*	-4.5	nt	101.1*	44.3	18.1	16.0
